# ChEMBL document CHEMBL4130532, “Camellianols A-G, Barrigenol-like Triterpenoids with PTP1B Inhibitory Effects from the Endangered Ornamental Plant Camellia crapnelliana” (J Nat Prod, 2017)
# Tests used:
# [1] = target: T1, Tyrosine-protein phosphatase non-receptor type 1 (Homo sapiens, UniProt P18031); test: Inhibition of recombinant human GST-tagged PTP1B catalytic domain expressed in Escherichia coli BL21 using para-nitrophenyl phosphate as substrate
# T1 sequence (P18031 whole entry): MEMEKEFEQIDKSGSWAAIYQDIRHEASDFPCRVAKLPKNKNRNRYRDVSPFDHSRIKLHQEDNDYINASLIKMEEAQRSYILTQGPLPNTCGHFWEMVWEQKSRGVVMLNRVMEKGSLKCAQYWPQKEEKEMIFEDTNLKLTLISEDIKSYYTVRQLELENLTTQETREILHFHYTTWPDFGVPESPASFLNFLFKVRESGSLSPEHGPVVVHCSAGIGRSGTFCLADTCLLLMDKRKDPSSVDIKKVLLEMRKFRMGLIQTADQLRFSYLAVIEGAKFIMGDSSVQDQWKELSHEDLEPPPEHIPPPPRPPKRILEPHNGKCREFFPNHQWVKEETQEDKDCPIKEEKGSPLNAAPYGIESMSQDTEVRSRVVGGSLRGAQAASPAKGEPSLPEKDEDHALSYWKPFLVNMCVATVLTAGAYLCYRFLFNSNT
# [2] = Cytotoxicity against human L02 cells assessed as cell viability at 10 uM after 24 hrs by MTS assay relative to control; format: cell-based; details: read-out: Activity
# Method in brief: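 Human […] L02 cells were seeded and cultured overnight, then exposed to the compound at varying concentrations for 24 h. Medium containing the water-soluble tetrazolium MTS reagent was added, and the cells were incubated at 37 °C for 2 h to read out viability.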
IC50 [1] [µM],SMILES,"viability at 24 h, 10 µM [2] [%]"
2.56,C/C=C(/C)C(=O)O[C@H]1CC(C)(C)C[C@H]2C3=CC[C@@H]4[C@@]5(C)CC[C@H](O)C(C)(C)[C@@H]5CC[C@@]4(C)[C@]3(C)[C@@H](O)[C@@H](O)[C@@]12CO,> 90
47.4,CC(=O)O[C@@H]1[C@H](O)[C@]2(C)C(=CC[C@@H]3[C@@]4(C)CC[C@H](O)C(C)(C)[C@@H]4CC[C@]32C)[C@@H]2CC(C)(C)C[C@H](O)[C@]12CO,> 90
14.4,CC1(C)CC[C@]2(CO)[C@H](O)[C@H](O)[C@]3(C)C(=CC[C@@H]4[C@@]5(C)CC[C@H](O)C(C)(C)[C@@H]5CC[C@]43C)[C@@H]2C1,> 90
1.34,CC1(C)CC[C@]2(C)CC[C@@]3(C)[C@]4(C)CC[C@H]5C(C)(C)[C@@H](O)CC[C@]5(C)[C@H]4[C@H](O)C(=O)[C@]3(O)[C@@H]2C1,> 90
11.1,C/C=C(/C)C(=O)OC[C@@]12[C@H](O)[C@H](O)[C@]3(C)C(=CC[C@@H]4[C@@]5(C)CC[C@H](O)C(C)(C)[C@@H]5CC[C@]43C)[C@@H]1CC(C)(C)C[C@@H]2O,> 90
49.4,CC1(C)C[C@H](O)[C@]2(CO)[C@H](O)[C@H](O)[C@]3(C)C(=CC[C@@H]4[C@@]5(C)CCC(=O)C(C)(C)[C@@H]5CC[C@]43C)[C@@H]2C1,> 90
8.93,CC1(C)C[C@H](O)[C@]2(CO)[C@H](O)C[C@]3(C)C(=CC[C@@H]4[C@@]5(C)CC[C@H](O)C(C)(C)[C@@H]5CC[C@]43C)[C@@H]2C1,> 90
4.87,C/C=C(/C)C(=O)O[C@H]1CC(C)(C)C[C@H]2C3=CC[C@@H]4[C@@]5(C)CC[C@H](O)C(C)(C)[C@@H]5CC[C@@]4(C)[C@]3(C)[C@@H](O)[C@@H](OC(C)=O)[C@@]12CO,> 90
7.4,C/C=C(/C)C(=O)O[C@H]1CC(C)(C)C[C@H]2C3=CC[C@@H]4[C@@]5(C)CC[C@H](O)C(C)(C)[C@@H]5CC[C@@]4(C)[C@]3(C)[C@@H](OC(C)=O)[C@@H](O)[C@@]12CO,> 90
10.2,CC(=O)O[C@@H]1C[C@]2(C)C(=CC[C@@H]3[C@@]4(C)CC[C@H](O)C(C)(C)[C@@H]4CC[C@]32C)[C@@H]2CC(C)(C)C[C@H](O)[C@]12CO,> 90
20,CC(=O)O[C@@H]1[C@H](O)[C@]2(C)C(=CC[C@@H]3[C@@]4(C)CCC(=O)C(C)(C)[C@@H]4CC[C@]32C)[C@@H]2CC(C)(C)C[C@H](O)[C@]12CO,> 90
44.4,CC(=O)O[C@H]1[C@@H](O)[C@@]2(CO)[C@@H](O)CC(C)(C)C[C@H]2C2=CC[C@@H]3[C@@]4(C)CCC(=O)C(C)(C)[C@@H]4CC[C@@]3(C)[C@@]21C,> 90
19.3,C[C@H]1[C@H](C)CC[C@]2(C)CC[C@]3(C)C(=CC[C@@H]4[C@@]5(C)CC[C@H](O)C(C)(C)[C@@H]5CC[C@]43C)[C@H]12,> 90
16.8,CC1(C)C[C@H](O)[C@]2(CO)[C@H](O)[C@H](O)[C@]3(C)C(=CC[C@@H]4[C@@]5(C)CC[C@H](O)C(C)(C)[C@@H]5CC[C@]43C)[C@@H]2C1,> 90
3.68,C=C(C)[C@@H]1CC[C@]2(C)CC[C@]3(C)[C@H](CC[C@@H]4[C@@]5(C)CC[C@H](O)C(C)(C)[C@@H]5CC[C@]43C)[C@@H]12 [LUPEOL],> 90
–,CC1(C)CC[C@]2(C(=O)O)CC[C@]3(C)C(=CC[C@@H]4[C@@]5(C)CC[C@H](O)C(C)(C)[C@@H]5CC[C@]43C)[C@@H]2C1 [OLEANOLIC_ACID],> 90
> 100,CC1(C)CC[C@]2(C)CC[C@]3(C)C(=CC[C@@H]4[C@@]5(C)CC[C@H](O)C(C)(C)[C@@H]5CC[C@]43C)[C@@H]2C1 [beta-AMYRIN],> 90

SMILES,IC50 [1] [µM],"viability at 24 h, 10 µM [2] [%]"
CC(C)(O)[C@@H]1CC[C@]2(C)CC[C@]3(C)C(CC[C@@H]4[C@@]5(C)CC[C@H](O)C(C)(C)[C@@H]5CC[C@]43C)[C@H]12 (stereo not given in full),12.4,> 90
